# Measured values collected from several papers.
# Each line is one published result; the experiments were not run side by side.
# Cell line: A549
# Observed: cell growth or viability
SMILES,assay,conditions,inhibition
COc1ccccc1/C=C1\SC(=S)N(CC(=O)Nc2ccccc2)C1=O,MTT,10 µM,38.3%
Cc1ccc2c(c1)C(=NNc1nnc(Cc3ccccc3)c3ccccc13)C(=O)N2,,30 µM,85%
COc1ccc2c(c1)/C(=N/NC(=O)c1cc3ccccc3[nH]1)C(=O)N2,,30 µM,85.3%
COc1ccc(/C=C2\SC(=S)N(CC(=O)Nc3ccccc3)C2=O)cc1,MTT,10 µM,23%
O=C1Nc2ccc(F)cc2/C1=N/NC(=O)c1cc2ccccc2[nH]1,,30 µM,6.9%
Cn1c(=O)c(NN=C2C(=O)Nc3ccc(Br)cc32)nc2ccccc21,,30 µM,84.9%
O=C1Nc2ccccc2/C1=N/NC(=O)c1cc2ccccc2[nH]1,,30 µM,90.9%
COc1cc(CNC(=O)C[C@H](C)CCC=C(C)C)ccc1OCc1cn(-c2ccc(Cl)cc2)nn1,SRB,10 µM,55%
O=C(CN1C(=O)/C(=C/c2cccc([N+](=O)[O-])c2)SC1=S)Nc1ccccc1,MTT,10 µM,22.2%
CN1C(=O)/C(=N\NC(=O)c2cc3ccccc3[nH]2)c2ccccc21,,30 µM,94.9%
COc1ccc(-c2nc(NN=C3C(=O)Nc4ccccc43)c3ccccc3n2)cc1OC,,30 µM,58.6%
COc1cccc(/C=C2\SC(=S)N(CC(=O)Nc3ccccc3)C2=O)c1,MTT,10 µM,25.7%
COc1ccc(-c2nc(NN=C3C(=O)Nc4ccc(Br)cc43)c3ccccc3n2)cc1OC,,10 µM,77.1%
O=C(CN1C(=O)/C(=C/c2ccncc2)SC1=S)Nc1ccccc1,MTT,10 µM,25.9%
O=C(N/N=C1\C(=O)N(c2ccccc2)c2ccccc21)c1cc2ccccc2[nH]1,,30 µM,98.5%
Cn1c(=O)c(NN=C2C(=O)Nc3ccccc32)nc2ccccc21,,30 µM,95.2%
O=C(CN1C(=O)/C(=C/c2ccc(O)cc2)SC1=S)Nc1ccccc1,MTT,10 µM,29.6%
COc1cc2ncnc(NN=C3C(=O)Nc4ccc(F)cc43)c2cc1OC,,10 µM,7.1%
CCN(CC)CCNC(=O)c1c(C)[nH]c(/C=C2\C(=O)Nc3ccc(F)cc32)c1C,,30 µM,85.7%
